Test results published in ChEMBL document CHEMBL5724801, “EUbOPEN Chemogenomics Library - Multiplex” (2024).
Several values for one entry are separate records, joined by “and”; a condition that tells them apart may be missing. Identical values can stand only once.

Test system: Fibroblast
Assay: Multiplex assay against human fibroblast
Format: toxicity, cell-based
Summary of the method: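 Tubulin, mitochondrial-mass and membrane-permeability phenotypes are per cents of healthy-nucleus cells. Cells were gated by CellPathfinder machine learning into Hoechst high-intensity objects or normal cells, normal cells into healthy, pyknosed or fragmented nuclei, and pyknosed cells into mitotic or apoptotic. Before that, live cells stained at seeding with Hoechst33342, BioTracker Green Microtubule Cytoskeleton Dye, MitoTracker Red and Annexin V Alexa Fluor 680 were imaged on a CQ1 microscope at 37°C and 5% CO2 after compound addition.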

[1] = 12 h, 1 µM, compound concentration 1 uM
[2] = 12 h, 10 µM, compound concentration 10 uM
[3] = 24 h, 1 µM, compound concentration 1 uM
[4] = 24 h, 10 µM, compound concentration 10 uM
[5] = 48 h, 1 µM, compound concentration 1 uM
[6] = 48 h, 10 µM, compound concentration 10 uM

Cc1c(C(=O)NCCCN(C)C)sc2ncnc(Nc3ccc(F)cc3OC(C)CF)c12 (stereo not given)
Population Fragmented Nuclei (%) [1]: 17.37% and 8.18%
Population Healthy Nuclei (%) [1]: 51.64% and 79.93%
Population Hoechst High Intensity Objects (%) [1]: 0%
Population Membrane Permeable-Phenotype (%) [1]: 0.91% and 2.79%
Population Mitochondria Different-Phenotype (%) [1]: 15.45% and 13.95%
Population Mitotic Cells (%) [1]: 92.42% and 75%
Population Normal (%) [1]: 100%
Population Pyknosed Nuclei (%) [1]: 30.99% and 11.9%
Population Tubulin-Different-Phenotype (%) [1]: 30.91% and 38.14%
Total Cell Count [1]: 213 and 269
Population Apoptotic (%) [2]: 19.3% and 27.27%
Population Fragmented Nuclei (%) [2]: 12.69% and 4.88%
Population Healthy Nuclei (%) [2]: 43.46% and 60.98%
Population Hoechst High Intensity Objects (%) [2]: 0%
Population Membrane Permeable-Phenotype (%) [2]: 10.62% and 8%
Population Mitochondria Different-Phenotype (%) [2]: 35.4% and 21.45%
Population Mitotic Cells (%) [2]: 80.7% and 72.73%
Population Normal (%) [2]: 100%
Population Pyknosed Nuclei (%) [2]: 43.85% and 34.15%
Population Tubulin-Different-Phenotype (%) [2]: 46.9% and 77.82%
Total Cell Count [2]: 260 and 451
Population Fragmented Nuclei (%) [3]: 16.28% and 8.79%
Population Healthy Nuclei (%) [3]: 68.99% and 76.87%
Population Hoechst High Intensity Objects (%) [3]: 0%
Population Membrane Permeable-Phenotype (%) [3]: 2.25% and 3.81%
Population Mitochondria Different-Phenotype (%) [3]: 5.06% and 8.05%
Population Mitotic Cells (%) [3]: 94.74% and 72.73%
Population Normal (%) [3]: 100%
Population Pyknosed Nuclei (%) [3]: 14.73% and 14.33%
Population Tubulin-Different-Phenotype (%) [3]: 28.09% and 38.14%
Total Cell Count [3]: 258 and 307
Population Apoptotic (%) [4]: 33.11% and 50.51%
Population Fragmented Nuclei (%) [4]: 9.29% and 4.55%
Population Healthy Nuclei (%) [4]: 35.69% and 45.45%
Population Hoechst High Intensity Objects (%) [4]: 0%
Population Membrane Permeable-Phenotype (%) [4]: 13.54% and 11.11%
Population Mitochondria Different-Phenotype (%) [4]: 40.62% and 36.11%
Population Mitotic Cells (%) [4]: 66.89% and 49.49%
Population Normal (%) [4]: 100%
Population Pyknosed Nuclei (%) [4]: 55.02% and 50%
Population Tubulin-Different-Phenotype (%) [4]: 75% and 87.78%
Total Cell Count [4]: 269 and 396
Population Apoptotic (%) [5]: 28.57% and 61.54%
Population Fragmented Nuclei (%) [5]: 15.91% and 10.44%
Population Healthy Nuclei (%) [5]: 79.55% and 85.44%
Population Hoechst High Intensity Objects (%) [5]: 0%
Population Membrane Permeable-Phenotype (%) [5]: 0% and 7.04%
Population Mitochondria Different-Phenotype (%) [5]: 6.94% and 2.59%
Population Mitotic Cells (%) [5]: 71.43% and 38.46%
Population Normal (%) [5]: 100%
Population Pyknosed Nuclei (%) [5]: 4.55% and 4.11%
Population Tubulin-Different-Phenotype (%) [5]: 15.92% and 33.7%
Total Cell Count [5]: 308 and 316
Population Apoptotic (%) [6]: 51.69% and 82.89%
Population Fragmented Nuclei (%) [6]: 13.56% and 8.54%
Population Healthy Nuclei (%) [6]: 48.73% and 29.67%
Population Hoechst High Intensity Objects (%) [6]: 0%
Population Membrane Permeable-Phenotype (%) [6]: 14.78% and 17.81%
Population Mitochondria Different-Phenotype (%) [6]: 50.43% and 54.79%
Population Mitotic Cells (%) [6]: 48.31% and 17.11%
Population Normal (%) [6]: 100%
Population Pyknosed Nuclei (%) [6]: 37.71% and 61.79%
Population Tubulin-Different-Phenotype (%) [6]: 76.52% and 83.56%
Total Cell Count [6]: 236 and 246

CC(C)[C@H](C(=O)Nc1ccc(C(=O)NO)cc1)c1ccccc1 [AR-42]
Population Apoptotic (%) [1]: 28.12% and 16.67%
Population Fragmented Nuclei (%) [1]: 8.81% and 7.87%
Population Healthy Nuclei (%) [1]: 74.61% and 85.39%
Population Hoechst High Intensity Objects (%) [1]: 0%
Population Membrane Permeable-Phenotype (%) [1]: 3.47% and 2.63%
Population Mitochondria Different-Phenotype (%) [1]: 4.17% and 7.89%
Population Mitotic Cells (%) [1]: 71.88% and 83.33%
Population Normal (%) [1]: 100%
Population Pyknosed Nuclei (%) [1]: 16.58% and 6.74%
Population Tubulin-Different-Phenotype (%) [1]: 4.17% and 7.24%
Total Cell Count [1]: 193 and 178
Population Apoptotic (%) [2]: 32% and 26.67%
Population Fragmented Nuclei (%) [2]: 10.88% and 4.5%
Population Healthy Nuclei (%) [2]: 76.17% and 88.74%
Population Hoechst High Intensity Objects (%) [2]: 0%
Population Membrane Permeable-Phenotype (%) [2]: 6.8% and 2.54%
Population Mitochondria Different-Phenotype (%) [2]: 5.44% and 5.58%
Population Mitotic Cells (%) [2]: 68% and 73.33%
Population Normal (%) [2]: 100%
Population Pyknosed Nuclei (%) [2]: 12.95% and 6.76%
Population Tubulin-Different-Phenotype (%) [2]: 7.48% and 5.58%
Total Cell Count [2]: 193 and 222
Population Apoptotic (%) [3]: 40% and 44.44%
Population Fragmented Nuclei (%) [3]: 11.98% and 8.95%
Population Healthy Nuclei (%) [3]: 80.21% and 86.32%
Population Hoechst High Intensity Objects (%) [3]: 0%
Population Membrane Permeable-Phenotype (%) [3]: 2.6% and 3.05%
Population Mitochondria Different-Phenotype (%) [3]: 2.6% and 3.66%
Population Mitotic Cells (%) [3]: 60% and 55.56%
Population Normal (%) [3]: 100%
Population Pyknosed Nuclei (%) [3]: 7.81% and 4.74%
Population Tubulin-Different-Phenotype (%) [3]: 1.95% and 1.83%
Total Cell Count [3]: 192 and 190
Population Apoptotic (%) [4]: 50% and 57.14%
Population Fragmented Nuclei (%) [4]: 11.56% and 10.3%
Population Healthy Nuclei (%) [4]: 79.19% and 83.69%
Population Hoechst High Intensity Objects (%) [4]: 0%
Population Membrane Permeable-Phenotype (%) [4]: 3.65% and 0%
Population Mitochondria Different-Phenotype (%) [4]: 4.38% and 6.67%
Population Mitotic Cells (%) [4]: 50% and 42.86%
Population Normal (%) [4]: 100%
Population Pyknosed Nuclei (%) [4]: 9.25% and 6.01%
Population Tubulin-Different-Phenotype (%) [4]: 3.65% and 2.56%
Total Cell Count [4]: 173 and 233
Population Apoptotic (%) [5]: 37.5% and 50%
Population Fragmented Nuclei (%) [5]: 15.15% and 11.46%
Population Healthy Nuclei (%) [5]: 76.77% and 82.29%
Population Hoechst High Intensity Objects (%) [5]: 0%
Population Membrane Permeable-Phenotype (%) [5]: 1.32% and 1.27%
Population Mitochondria Different-Phenotype (%) [5]: 19.74% and 7.59%
Population Mitotic Cells (%) [5]: 62.5% and 50%
Population Normal (%) [5]: 100%
Population Pyknosed Nuclei (%) [5]: 8.08% and 6.25%
Population Tubulin-Different-Phenotype (%) [5]: 2.63% and 3.8%
Total Cell Count [5]: 198 and 192
Population Apoptotic (%) [6]: 31.48% and 89.58%
Population Fragmented Nuclei (%) [6]: 17.84% and 9.95%
Population Healthy Nuclei (%) [6]: 52.97% and 64.92%
Population Hoechst High Intensity Objects (%) [6]: 0%
Population Membrane Permeable-Phenotype (%) [6]: 1.02% and 3.23%
Population Mitochondria Different-Phenotype (%) [6]: 21.43% and 8.06%
Population Normal (%) [6]: 100%
Population Pyknosed Nuclei (%) [6]: 29.19% and 25.13%
Total Cell Count [6]: 185 and 191

COc1cc(N2CCN(C)CC2)ccc1Nc1nccc(-c2cn(C)c3cnccc23)n1
Population Apoptotic (%) [1]: 11.76% and 10%
Population Fragmented Nuclei (%) [1]: 12.81% and 10.18%
Population Healthy Nuclei (%) [1]: 70.44% and 80.97%
Population Hoechst High Intensity Objects (%) [1]: 0%
Population Membrane Permeable-Phenotype (%) [1]: 3.5% and 4.92%
Population Mitochondria Different-Phenotype (%) [1]: 9.79% and 6.56%
Population Mitotic Cells (%) [1]: 88.24% and 90%
Population Normal (%) [1]: 100%
Population Pyknosed Nuclei (%) [1]: 16.75% and 8.85%
Population Tubulin-Different-Phenotype (%) [1]: 16.78% and 35.52%
Total Cell Count [1]: 203 and 226
Population Apoptotic (%) [2]: 3.08% and 5.97%
Population Healthy Nuclei (%) [2]: 41.67% and 59.65%
Population Hoechst High Intensity Objects (%) [2]: 0%
Population Membrane Permeable-Phenotype (%) [2]: 13.85% and 8.82%
Population Mitochondria Different-Phenotype (%) [2]: 35.38% and 54.9%
Population Mitotic Cells (%) [2]: 96.92% and 94.03%
Population Normal (%) [2]: 100%
Population Pyknosed Nuclei (%) [2]: 41.67% and 39.18%
Population Tubulin-Different-Phenotype (%) [2]: 55.38% and 85.29%
Total Cell Count [2]: 156 and 171
Population Apoptotic (%) [3]: 21.74% and 7.69%
Population Fragmented Nuclei (%) [3]: 12.15% and 10.47%
Population Healthy Nuclei (%) [3]: 77.1% and 84.5%
Population Hoechst High Intensity Objects (%) [3]: 0%
Population Membrane Permeable-Phenotype (%) [3]: 4.85% and 5.05%
Population Mitochondria Different-Phenotype (%) [3]: 10.3% and 3.21%
Population Mitotic Cells (%) [3]: 78.26% and 92.31%
Population Normal (%) [3]: 100%
Population Pyknosed Nuclei (%) [3]: 10.75% and 5.04%
Population Tubulin-Different-Phenotype (%) [3]: 13.94% and 38.53%
Total Cell Count [3]: 214 and 258
Population Apoptotic (%) [4]: 5.77% and 8.77%
Population Healthy Nuclei (%) [4]: 47.62% and 66.67%
Population Hoechst High Intensity Objects (%) [4]: 0%
Population Membrane Permeable-Phenotype (%) [4]: 2.86% and 10.48%
Population Mitochondria Different-Phenotype (%) [4]: 41.43% and 41.13%
Population Mitotic Cells (%) [4]: 94.23% and 91.23%
Population Normal (%) [4]: 100%
Population Pyknosed Nuclei (%) [4]: 35.37% and 30.65%
Population Tubulin-Different-Phenotype (%) [4]: 70% and 74.19%
Total Cell Count [4]: 147 and 186
Population Fragmented Nuclei (%) [5]: 17.86% and 7.25%
Population Healthy Nuclei (%) [5]: 77.23% and 87.02%
Population Hoechst High Intensity Objects (%) [5]: 0%
Population Membrane Permeable-Phenotype (%) [5]: 0% and 1.75%
Population Mitochondria Different-Phenotype (%) [5]: 12.72% and 3.95%
Population Mitotic Cells (%) [5]: 100% and 66.67%
Population Normal (%) [5]: 100%
Population Pyknosed Nuclei (%) [5]: 4.91% and 5.73%
Population Tubulin-Different-Phenotype (%) [5]: 12.72% and 38.16%
Total Cell Count [5]: 224 and 262
Population Fragmented Nuclei (%) [6]: 16.88% and 21.97%
Population Healthy Nuclei (%) [6]: 73.75% and 64.57%
Population Hoechst High Intensity Objects (%) [6]: 0%
Population Membrane Permeable-Phenotype (%) [6]: 5.08% and 2.08%
Population Mitochondria Different-Phenotype (%) [6]: 31.36% and 25%
Population Mitotic Cells (%) [6]: 66.67% and 90%
Population Normal (%) [6]: 100%
Population Pyknosed Nuclei (%) [6]: 9.38% and 13.45%
Population Tubulin-Different-Phenotype (%) [6]: 44.92% and 80.56%
Total Cell Count [6]: 160 and 223
